The values below come from ChEMBL document CHEMBL5036335, “Functional Characterization of the Nemertide α Family of Peptide Toxins” (J Nat Prod, 2021).

A short description of data set [1]: Toxicity in Artemia salina assessed as mortality incubated for 24 hrs in dark by microwell assay. In kind it is organism-based. The gist of the method: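 Nauplii hatched from cysts in aerated artificial seawater (33 g/L), harvested at 24 h, RT. Peptide at 0.003–300 μM in water, in duplicate wells with water control, plus 10–15 nauplii in salt water. Dead and immobilized nauplii counted under a microscope, then the rest killed with MeOH and all counted. % dead or immobilized per well; EC50 by nonlinear regression.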

Data set [2] deals with Sodium channel protein type 1 subunit alpha (Homo sapiens, UniProt P35498). The experiment in a line: Modulator activity at human Nav1.1 expressed in Xenopus laevis oocytes assessed as elicitation in sodium current measured after 1 to 4 days by two-electrode voltage clamp assay. In kind it is cell-based, Oocyte. The gist of the method: (§1)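 Channel cRNA, with auxiliary subunits rβ1, hβ1 or TipE, transcribed from linearized plasmids; 50 nL of 1 ng/nL injected into stage V–VI X. laevis oocytes, kept in 96 mM NaCl, 2 mM KCl, 1.8 mM CaCl2, 2 mM MgCl2, 5 mM HEPES pH 7.4 with gentamycin. Two-electrode voltage clamp at 18–22 °C in same bath solution; 3 M KCl electrodes of 0.8–1.5 MΩ; currents filtered at 1 kHz, sampled at 20 kHz. EC50 from Hill equation fit.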

The target in data set [3] is Sodium channel protein type 2 subunit alpha (Rattus norvegicus, UniProt P04775). Description: Modulator activity at rat Nav1.2 expressed in Xenopus laevis oocytes assessed as elicitation in sodium current measured after 1 to 4 days by two-electrode voltage clamp assay. In kind it is cell-based, Oocyte. The gist of the method: as §1
In data set [4] the target is Sodium channel protein type 3 subunit alpha (Rattus norvegicus, UniProt P08104). The experiment in a line: Modulator activity at rat Nav1.3 expressed in Xenopus laevis oocytes assessed as elicitation in sodium current measured after 1 to 4 days by two-electrode voltage clamp assay. It counts as cell-based, Oocyte. Summed up: as §1
The target of data set [5] is Sodium channel protein type 4 subunit alpha (Rattus norvegicus, UniProt P15390). Description: Modulator activity at rat Nav1.4 expressed in Xenopus laevis oocytes assessed as elicitation in sodium current measured after 1 to 4 days by two-electrode voltage clamp assay. In kind it is cell-based, Oocyte. Summed up:
as §1

In data set [6] the target is Sodium channel protein type 5 subunit alpha (Homo sapiens, UniProt Q14524). Description: Modulator activity at human Nav1.5 expressed in Xenopus laevis oocytes assessed as elicitation in sodium current measured after 1 to 4 days by two-electrode voltage clamp assay. It counts as cell-based, Oocyte. The gist of the method: as §1
Data set [7] deals with Sodium channel protein type 8 subunit alpha (Mus musculus, UniProt Q9WTU3). The experiment in a line: Modulator activity at mouse Nav1.6 expressed in Xenopus laevis oocytes assessed as elicitation in sodium current measured after 1 to 4 days by two-electrode voltage clamp assay. In kind it is cell-based, Oocyte. The gist of the method:
as §1

Data set [8] deals with Sodium channel protein type 9 subunit alpha (Homo sapiens, UniProt Q15858). The experiment in a line: Modulator activity at human Nav1.7 expressed in Xenopus laevis oocytes assessed as elicitation in sodium current measured after 1 to 4 days by two-electrode voltage clamp assay. It counts as cell-based, Oocyte. Summed up: as §1
The target of data set [9] is Sodium channel protein type 10 subunit alpha (Rattus norvegicus, UniProt Q62968). The experiment in a line: Modulator activity at rat Nav1.8 expressed in Xenopus laevis oocytes assessed as elicitation in sodium current measured after 1 to 4 days by two-electrode voltage clamp assay. In kind it is cell-based. The settings on record: oocyte. The gist of the method: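 Channel cRNA transcribed from linearized plasmid; 50 nL at 1 ng/nL injected into stage V–VI oocytes. Oocytes held in 96 mM NaCl, 2 mM KCl, 1.8 mM CaCl2, 2 mM MgCl2, 5 mM HEPES pH 7.4 with gentamycin. TEVC at 18–22 °C in the same solution, electrodes 3 M KCl, 0.8–1.5 MΩ. Currents filtered 1 kHz, sampled 20 kHz. EC50 from Hill equation fit.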

Data set [10] in a line: Modulator activity at german cockroach Nav1 expressed in Xenopus laevis oocytes assessed as elicitation in sodium current measured after 1 to 4 days by two-electrode voltage clamp assay. The following applies: Blattella germanica, Oocyte. It counts as cell-based. The gist of the method:
as §1

Sodium channel protein type 10 subunit alpha, sequence (Q62968 whole entry): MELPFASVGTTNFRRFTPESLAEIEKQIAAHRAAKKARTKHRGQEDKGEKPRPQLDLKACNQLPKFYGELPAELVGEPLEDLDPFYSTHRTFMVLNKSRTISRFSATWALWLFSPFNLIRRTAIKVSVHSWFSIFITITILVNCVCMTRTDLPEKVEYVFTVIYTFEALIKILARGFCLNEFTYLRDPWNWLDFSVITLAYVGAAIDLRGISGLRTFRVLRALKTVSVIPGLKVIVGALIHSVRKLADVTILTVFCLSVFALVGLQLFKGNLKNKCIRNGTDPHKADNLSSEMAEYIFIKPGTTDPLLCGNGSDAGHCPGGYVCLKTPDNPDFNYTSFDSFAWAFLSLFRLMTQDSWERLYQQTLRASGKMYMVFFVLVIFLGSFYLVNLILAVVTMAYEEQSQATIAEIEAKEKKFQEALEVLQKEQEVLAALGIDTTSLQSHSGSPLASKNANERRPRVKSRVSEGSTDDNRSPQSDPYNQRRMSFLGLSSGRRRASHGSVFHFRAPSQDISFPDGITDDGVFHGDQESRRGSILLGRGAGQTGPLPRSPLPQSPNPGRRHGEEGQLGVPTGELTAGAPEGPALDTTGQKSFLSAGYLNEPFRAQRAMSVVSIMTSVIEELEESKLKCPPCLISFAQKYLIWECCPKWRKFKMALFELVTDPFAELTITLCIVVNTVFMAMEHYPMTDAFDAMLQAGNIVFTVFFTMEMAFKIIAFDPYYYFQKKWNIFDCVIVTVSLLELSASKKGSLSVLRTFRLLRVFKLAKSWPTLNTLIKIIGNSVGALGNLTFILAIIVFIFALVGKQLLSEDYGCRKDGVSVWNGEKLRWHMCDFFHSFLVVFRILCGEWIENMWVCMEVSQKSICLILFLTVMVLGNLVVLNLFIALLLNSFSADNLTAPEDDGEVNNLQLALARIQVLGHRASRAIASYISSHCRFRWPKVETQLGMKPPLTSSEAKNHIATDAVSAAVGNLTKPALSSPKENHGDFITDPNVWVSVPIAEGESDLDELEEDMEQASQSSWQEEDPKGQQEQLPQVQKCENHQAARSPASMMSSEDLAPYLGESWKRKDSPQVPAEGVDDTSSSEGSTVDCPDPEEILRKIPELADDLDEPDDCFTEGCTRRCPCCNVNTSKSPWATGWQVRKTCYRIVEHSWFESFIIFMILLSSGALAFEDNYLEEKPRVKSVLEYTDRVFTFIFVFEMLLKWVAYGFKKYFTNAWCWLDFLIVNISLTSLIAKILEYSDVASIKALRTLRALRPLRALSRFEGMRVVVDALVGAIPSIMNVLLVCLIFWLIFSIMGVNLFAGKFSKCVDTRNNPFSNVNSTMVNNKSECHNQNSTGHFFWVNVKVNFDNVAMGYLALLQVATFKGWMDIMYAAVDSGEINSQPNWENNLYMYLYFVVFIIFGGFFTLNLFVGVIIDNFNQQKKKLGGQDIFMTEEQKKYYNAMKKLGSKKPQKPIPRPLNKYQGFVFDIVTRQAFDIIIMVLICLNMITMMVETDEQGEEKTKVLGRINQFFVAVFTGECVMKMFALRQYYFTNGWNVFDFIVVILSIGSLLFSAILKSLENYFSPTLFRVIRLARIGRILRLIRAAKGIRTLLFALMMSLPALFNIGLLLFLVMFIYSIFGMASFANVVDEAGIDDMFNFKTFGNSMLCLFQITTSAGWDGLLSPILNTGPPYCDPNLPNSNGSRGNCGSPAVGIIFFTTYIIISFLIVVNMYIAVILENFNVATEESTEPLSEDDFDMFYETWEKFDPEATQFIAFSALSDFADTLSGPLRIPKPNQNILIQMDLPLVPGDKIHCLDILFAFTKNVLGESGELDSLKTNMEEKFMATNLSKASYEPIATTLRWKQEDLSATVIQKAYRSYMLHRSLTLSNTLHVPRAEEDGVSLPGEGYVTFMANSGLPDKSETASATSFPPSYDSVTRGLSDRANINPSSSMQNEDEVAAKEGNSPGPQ
Sodium channel protein type 2 subunit alpha, sequence (P04775 whole entry): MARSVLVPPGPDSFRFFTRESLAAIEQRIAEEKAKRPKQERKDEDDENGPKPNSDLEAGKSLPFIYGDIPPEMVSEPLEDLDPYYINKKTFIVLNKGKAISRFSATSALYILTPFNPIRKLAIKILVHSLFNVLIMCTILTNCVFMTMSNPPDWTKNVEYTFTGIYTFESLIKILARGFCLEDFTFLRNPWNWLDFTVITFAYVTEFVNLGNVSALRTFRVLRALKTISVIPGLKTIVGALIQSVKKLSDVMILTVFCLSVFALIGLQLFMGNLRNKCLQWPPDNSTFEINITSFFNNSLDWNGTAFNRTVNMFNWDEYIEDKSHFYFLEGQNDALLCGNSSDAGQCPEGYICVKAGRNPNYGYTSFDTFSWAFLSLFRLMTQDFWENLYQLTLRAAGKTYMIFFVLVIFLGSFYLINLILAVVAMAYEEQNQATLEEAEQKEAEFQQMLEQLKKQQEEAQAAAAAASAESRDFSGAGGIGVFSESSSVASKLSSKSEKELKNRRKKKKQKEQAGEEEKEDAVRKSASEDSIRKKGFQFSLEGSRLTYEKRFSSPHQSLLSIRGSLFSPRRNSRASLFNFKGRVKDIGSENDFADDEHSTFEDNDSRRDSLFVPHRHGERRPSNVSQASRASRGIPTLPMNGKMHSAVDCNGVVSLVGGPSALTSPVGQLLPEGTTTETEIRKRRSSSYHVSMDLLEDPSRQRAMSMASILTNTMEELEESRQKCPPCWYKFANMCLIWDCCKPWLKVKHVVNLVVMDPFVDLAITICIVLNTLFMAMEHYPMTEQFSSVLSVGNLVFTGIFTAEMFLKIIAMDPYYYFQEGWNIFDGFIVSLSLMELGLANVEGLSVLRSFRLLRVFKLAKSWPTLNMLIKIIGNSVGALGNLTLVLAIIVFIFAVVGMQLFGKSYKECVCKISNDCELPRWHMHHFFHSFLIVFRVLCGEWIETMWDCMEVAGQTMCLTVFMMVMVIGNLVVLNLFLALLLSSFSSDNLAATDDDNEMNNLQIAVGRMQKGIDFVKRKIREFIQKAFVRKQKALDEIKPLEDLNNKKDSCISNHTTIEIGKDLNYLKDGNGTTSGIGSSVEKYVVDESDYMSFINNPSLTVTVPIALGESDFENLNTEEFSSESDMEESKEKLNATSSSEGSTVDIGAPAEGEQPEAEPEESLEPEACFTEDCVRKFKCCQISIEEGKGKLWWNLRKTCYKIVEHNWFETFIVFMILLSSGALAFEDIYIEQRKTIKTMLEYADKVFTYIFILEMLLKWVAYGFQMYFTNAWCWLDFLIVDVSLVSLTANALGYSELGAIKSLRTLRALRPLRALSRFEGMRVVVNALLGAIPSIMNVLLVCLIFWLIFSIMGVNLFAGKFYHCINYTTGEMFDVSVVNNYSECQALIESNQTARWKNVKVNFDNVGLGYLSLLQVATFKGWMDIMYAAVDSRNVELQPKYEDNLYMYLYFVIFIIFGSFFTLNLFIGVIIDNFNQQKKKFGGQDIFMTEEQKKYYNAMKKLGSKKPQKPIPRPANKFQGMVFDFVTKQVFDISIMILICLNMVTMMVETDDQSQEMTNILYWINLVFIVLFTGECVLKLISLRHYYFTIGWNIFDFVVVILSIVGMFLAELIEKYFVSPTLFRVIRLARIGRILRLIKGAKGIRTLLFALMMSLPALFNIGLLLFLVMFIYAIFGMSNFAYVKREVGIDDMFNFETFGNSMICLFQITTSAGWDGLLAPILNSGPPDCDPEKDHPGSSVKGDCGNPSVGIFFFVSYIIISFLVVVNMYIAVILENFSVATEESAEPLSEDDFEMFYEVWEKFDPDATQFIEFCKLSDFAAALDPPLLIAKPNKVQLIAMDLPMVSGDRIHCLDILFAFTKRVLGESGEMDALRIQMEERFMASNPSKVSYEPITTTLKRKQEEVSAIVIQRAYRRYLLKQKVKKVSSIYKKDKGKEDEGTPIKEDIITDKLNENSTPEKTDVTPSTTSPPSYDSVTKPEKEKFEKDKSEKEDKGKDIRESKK

For `CC[C@H](C)[C@@H]1NC(=O)[C@@H](NC(=O)CN)CSSC[C@@H]2NC(=O)[C@@H]3CSSC[C@@H](C(=O)N[C@@H](CC(N)=O)C(=O)N4C[C@@H](O)C[C@H]4C(=O)N4C[C@@H](O)C[C@H]4C(=O)N[C@@H](CC(N)=O)C(=O)N[C@@H](CCC(N)=O)C(=O)O)NC(=O)[C@H](CCCCN)NC(=O)[C@H](Cc4ccccc4)NC(=O)[C@H](CC(N)=O)NC(=O)[C@H](Cc4c[nH]c5ccccc45)NC(=O)CNC(=O)[C@H](CSSC[C@H](NC(=O)[C@H](Cc4ccccc4)NC(=O)[C@H](CO)NC(=O)CNC(=O)[C@H]([C@@H](C)O)NC(=O)[C@H](CO)NC1=O)C(=O)N[C@@H]([C@@H](C)O)C(=O)N[C@@H](CC(C)C)C(=O)N[C@@H](CO)C(=O)N[C@@H](CCCCN)C(=O)NCC(=O)N3)NC(=O)[C@H](CC(N)=O)NC(=O)[C@H](CCCCN)NC(=O)[C@H]([C@@H](C)O)NC2=O`, the EC50 at 24 h in [1] is 400 nM. In addition, the EC50 in data set [2] turned out to be 92 nM; in data set [3], 134 nM; in [4], 12.9 nM; in [5], 14.6 nM; in [6], 27.8 nM; in data set [7], 124 nM. The EC50 in data set [8] was 80.5 nM; in data set [9] it was “Not Active”; in [10] it was 11.1 nM.

As for `CC[C@H](C)[C@@H]1NC(=O)[C@@H](NC(=O)CN)CSSC[C@@H]2NC(=O)[C@@H]3CSSC[C@@H](C(=O)N[C@@H](CC(N)=O)C(=O)N4C[C@@H](O)C[C@H]4C(=O)N4C[C@@H](O)C[C@H]4C(=O)N[C@@H](CC(N)=O)C(=O)N[C@@H](CCC(N)=O)C(=O)O)NC(=O)[C@H](Cc4cnc[nH]4)NC(=O)[C@H](Cc4ccccc4)NC(=O)[C@H](CC(N)=O)NC(=O)[C@H](Cc4c[nH]c5ccccc45)NC(=O)CNC(=O)[C@H](CSSC[C@H](NC(=O)[C@H](Cc4ccccc4)NC(=O)[C@H](CO)NC(=O)CNC(=O)[C@H]([C@@H](C)O)NC(=O)[C@H](CCCCN)NC1=O)C(=O)N[C@@H]([C@@H](C)O)C(=O)N[C@@H](CC(C)C)C(=O)N[C@@H](CO)C(=O)N[C@@H](CCCCN)C(=O)NCC(=O)N3)NC(=O)[C@H](CC(N)=O)NC(=O)[C@H](CCCCN)NC(=O)[C@H]([C@@H](C)O)NC2=O`, in [1], the EC50 at 24 h is 2800 nM. Further, the EC50 in [2] was 7.9 nM; in data set [3], 24.3 nM; in [4], 106 nM; in [5], 46.4 nM; in data set [6], 215 nM; in data set [7] it was 36.3 nM. In addition, the EC50 in data set [8] was 97.2 nM; in [9], “Not Active”; in [10], 2.6 nM.

As for `CC[C@H](C)[C@@H]1NC(=O)[C@@H](NC(=O)CN)CSSC[C@@H]2NC(=O)[C@@H]3CSSC[C@@H](C(=O)N[C@@H](CC(N)=O)C(=O)N4C[C@@H](O)C[C@H]4C(=O)N4C[C@@H](O)C[C@H]4C(=O)N[C@@H](CC(N)=O)C(=O)N[C@@H](CCC(N)=O)C(=O)O)NC(=O)[C@H](CCCCN)NC(=O)[C@H](Cc4ccccc4)NC(=O)[C@H](CC(N)=O)NC(=O)[C@H](Cc4c[nH]c5ccccc45)NC(=O)CNC(=O)[C@H](CSSC[C@H](NC(=O)[C@H](C(C)C)NC(=O)[C@H](CO)NC(=O)CNC(=O)[C@H]([C@@H](C)O)NC(=O)[C@H](C)NC1=O)C(=O)N[C@@H]([C@@H](C)O)C(=O)N[C@@H](CC(C)C)C(=O)N[C@@H](CO)C(=O)N[C@@H](CCCCN)C(=O)NCC(=O)N3)NC(=O)[C@H](CC(N)=O)NC(=O)[C@H](CCCCN)NC(=O)[C@H]([C@@H](C)O)NC2=O`, the EC50 at 24 h in [1] was determined as 2900 nM. For the same compound, the EC50 in data set [2] came out at 126 nM; in data set [3], 97.9 nM; in data set [4], 128 nM; in data set [5] it was 1150 nM; in data set [6], 149 nM; in data set [7] it was 1360 nM. Besides, the EC50 in [8] was 1300 nM; in [9] it was “Not Active”; in data set [10] it was 87.2 nM.

For `CC[C@H](C)[C@@H]1NC(=O)[C@@H](NC(=O)CN)CSSC[C@@H]2NC(=O)[C@@H]3CSSC[C@@H](C(=O)N[C@@H](CC(N)=O)C(=O)N[C@H](CCCCN)C(=O)N4C[C@@H](O)C[C@H]4C(=O)N[C@@H](CC(N)=O)C(=O)N[C@@H](CCC(N)=O)C(=O)O)NC(=O)[C@H](Cc4cnc[nH]4)NC(=O)[C@H](Cc4ccccc4)NC(=O)[C@H](CC(N)=O)NC(=O)[C@H](Cc4c[nH]c5ccccc45)NC(=O)CNC(=O)[C@H](CSSC[C@H](NC(=O)[C@H](CCSC)NC(=O)[C@H](CO)NC(=O)CNC(=O)[C@H](C(C)C)NC(=O)[C@@H]4CCCN4C1=O)C(=O)N[C@@H]([C@@H](C)O)C(=O)N[C@@H](CC(C)C)C(=O)N[C@@H](CO)C(=O)N[C@@H](CC(N)=O)C(=O)NCC(=O)N3)NC(=O)[C@H](CC(N)=O)NC(=O)[C@H](CCCCN)NC(=O)[C@H]([C@@H](C)O)NC2=O`, the EC50 at 24 h in [1] turned out to be 6100 nM. Moreover, the EC50 in data set [2] (oocyte) was 172 nM; in data set [3] (oocyte), 50.4 nM; in [4] (oocyte), 170 nM; in [5] (oocyte), 811 nM; in [6] (oocyte), 156 nM; in data set [7] (oocyte), 148 nM. Moreover, the EC50 in data set [8] (oocyte) is 129 nM; in data set [9], “Not Active”; in data set [10], 9.5 nM.

Regarding `CC[C@H](C)[C@@H]1NC(=O)[C@@H](NC(=O)CN)CSSC[C@@H]2NC(=O)[C@@H]3CSSC[C@@H](C(=O)N[C@@H](CC(N)=O)C(=O)N4C[C@@H](O)C[C@H]4C(=O)N4C[C@@H](O)C[C@H]4C(=O)N[C@@H](CC(N)=O)C(=O)N[C@@H](CCC(N)=O)C(=O)O)NC(=O)[C@H](CCCCN)NC(=O)[C@H](Cc4ccccc4)NC(=O)[C@H](CC(N)=O)NC(=O)[C@H](Cc4c[nH]c5ccccc45)NC(=O)CNC(=O)[C@H](CSSC[C@H](NC(=O)CNC(=O)[C@H](CO)NC(=O)CNC(=O)[C@H]([C@@H](C)O)NC(=O)[C@H](CCCCN)NC1=O)C(=O)N[C@@H]([C@@H](C)O)C(=O)N[C@@H](CC(C)C)C(=O)N[C@@H](CO)C(=O)N[C@@H](CCCCN)C(=O)NCC(=O)N3)NC(=O)[C@H](CC(N)=O)NC(=O)[C@H](CCCCN)NC(=O)[C@H]([C@@H](C)O)NC2=O`, the EC50 at 24 h in data set [1] worked out at 4700 nM. The EC50 in data set [2] stood at 126 nM; in [3], 138 nM; in data set [4], 139 nM; in data set [5] it was 150 nM; in [6] it was 108 nM; in data set [7], 92.8 nM. The EC50 is 102 nM in data set [8], “Not Active” in data set [9] and 97.5 nM in data set [10].

In the case of `CC[C@H](C)[C@@H]1NC(=O)[C@@H](NC(=O)CN)CSSC[C@@H]2NC(=O)[C@@H]3CSSC[C@@H](C(=O)N[C@@H](CC(N)=O)C(=O)N4C[C@@H](O)C[C@H]4C(=O)N4C[C@@H](O)C[C@H]4C(=O)N[C@@H](CC(N)=O)C(=O)N[C@@H](CCC(N)=O)C(=O)O)NC(=O)[C@H](Cc4cnc[nH]4)NC(=O)[C@H](Cc4ccccc4)NC(=O)[C@H](CC(N)=O)NC(=O)[C@H](Cc4c[nH]c5ccccc45)NC(=O)CNC(=O)[C@H](CSSC[C@H](NC(=O)[C@H](Cc4ccccc4)NC(=O)[C@H](CO)NC(=O)CNC(=O)[C@H]([C@@H](C)O)NC(=O)[C@H](C)NC1=O)C(=O)N[C@@H]([C@@H](C)O)C(=O)N[C@@H](CC(C)C)C(=O)N[C@@H](CO)C(=O)N[C@@H](CCCCN)C(=O)NCC(=O)N3)NC(=O)[C@H](CC(N)=O)NC(=O)[C@H](CCCCN)NC(=O)[C@H]([C@@H](C)O)NC2=O`, in data set [1], the EC50 at 24 h is 400 nM. Moreover, the EC50 in [2] was 102 nM; in [3] it was 156 nM; in [4] it was 9.4 nM; in [5], 15.4 nM; in [6] it was 133 nM; in [7], 66.9 nM. For the same compound, the values for the EC50 in data set [8], in data set [9] and in data set [10] were 73 nM, “Not Active” and 7.8 nM, respectively.
